Measurements taken from ChEMBL document CHEMBL4616673 (J Med Chem, 2020).
pIC50: −log10 of the molar value. ≈ marks a conversion by molar mass, not a printed value. Where “and” joins values, the source holds several entries; their conditions need not be identical. Equal entries are not always repeated. Calls of active or inactive are those of the source. The rule behind the calls is not given here.

How the values were obtained:
[1] = Acute toxicity in BALB/c mouse assessed as effect on blood TP level at 800 mg/kg, po measured on day 14; format: organism-based; settings: in vivo
Outline: (§1)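 BALB/c mice, female and male, 6-8 weeks old, given oral doses within 24 h, up to 400 mg/kg (free compound) or 800 mg/kg (nanocrystal formulation). Watched for body weight loss, diarrhea, anorexia, skin ulcer and toxic death. Serum biochemistry panel was run at the end of treatment.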

[2] = Half life in Sprague-Dawley rat at 25 mg/kg, po administered via gavage by LC-MS analysis; format: ADME, organism-based; settings: in vivo
Outline: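 Male Sprague-Dawley rats, fasted overnight, with jugular vein catheters for serial blood sampling. Single dose given by oral gavage (25 mg/kg) or tail-vein injection (5 mg/kg). Blood drawn at set times and centrifuged at once for plasma. Plasma drug levels measured by LC-MS. Parameters reported as means, n = 6.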

[3] = system: Raji; assay: Induction of apoptosis in human Raji cells assessed as live cells at 0.031 uM measured after 48 hrs by Annexin V-FITC staining based flow cytometry (reference value: 98.09 %); format: functional
[4] = Stability of the compound in pH 9 buffer assessed as decrease in compound concentration at 0.01 mg/ml measured up to 24 hrs by LC-MS analysis; format: physicochemical; settings: read-out: Drug degradation
Outline: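 Compound at 0.01 mg/mL final in buffer containing 10% acetonitrile at pH 1.0, 4.5, 6.6, 7.4 or 9.0. Held at 37 °C, sampled at 0, 2, 4, 6, 8, 10, 12 and 24 h. Remaining compound by LC-MS.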

[5] = system: Raji; assay: Antitumor activity against human Raji cells xenografted in NOD-SCID nude mouse assessed as tumor growth inhibition at 80 mg/kg/day, po administered 6 days a week for 3 weeks relative to control; format: functional; settings: read-out: TGI
[6] = Acute toxicity in BALB/c mouse assessed as effect on blood UA level at 800 mg/kg, po measured on day 14; format: organism-based; settings: in vivo; outline: as §1
[7] = Acute toxicity in BALB/c mouse assessed as effect on blood CK level at 800 mg/kg, po measured on day 14; format: organism-based; settings: in vivo; outline: as §1
[8] = Oral bioavailability in Sprague-Dawley rat at 25 mg/kg administered via gavage by LC-MS analysis; format: ADME, organism-based; settings: in vivo
Outline: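 Male Sprague-Dawley rats, fasted overnight, jugular vein catheter for serial blood sampling. Single dose of 25 mg/kg by oral gavage or 5 mg/kg by tail-vein injection. Blood drawn at set times and spun at once for plasma, plasma drug by LC-MS. Parameters given as mean, n = 6.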

[9] = system: Raji; assay: Cell cycle arrest in human Raji cells assessed as accumulation at S phase at 0.125 uM measured after 24 hrs by propidium iodide/RNase staining based flow cytometry (reference value: 52%); format: functional
[10] = Acute toxicity in BALB/c mouse assessed as effect on spleen at 800 mg/kg, po measured on day 14 by H and E staining based light microscopic analysis; format: organism-based; settings: in vivo
Outline: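 Female and male BALB/c mice, 6-8 weeks old, dosed orally within 24 h at up to 400 mg/kg (free compound) or 800 mg/kg (nanocrystal). At the end of treatment, heart, liver, spleen, lung and kidney were sectioned, stained with H&E and imaged by light microscopy.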

[11] = Solubility of the compound in PBS; format: physicochemical
[12] = Acute toxicity in BALB/c mouse assessed as effect on blood ALT level at 400 mg/kg, po measured on day 14; format: organism-based; settings: in vivo; outline: as §1
[13] = system: Raji; assay: Induction of ROS generation in human Raji cells assessed as increase in ROS level measured after 24 hrs by DHE dye based fluorescence microplate reader assay; format: functional, cell-based
Outline: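 Raji cells treated 24 h, harvested, stained with 10 μM DHE in pre-warmed PBS for 15 min in the dark. Fluorescence read on a plate reader at ex 510/em 600 nm. Mean ± SD.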

[14] = Acute toxicity in BALB/c mouse assessed as effect on blood HDL level at 400 mg/kg, po measured on day 14; format: organism-based; settings: in vivo; outline: as §1
[15] = system: Raji; assay: Antiproliferative activity against human Raji cells assessed as inhibition of cell proliferation at 0.02 to 0.156 uM measured after 48 hrs in presence of uridine by MTT assay; format: functional, cell-based
Outline: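 Raji cells treated with or without 500 μM uridine, viability by MTT. Cells seeded at 2-10 × 10^3 per well, treated 24 h later for 48 h. MTT (5 mg/mL) for 2-4 h, product dissolved overnight in 20% acidified SDS, absorbance at 570 nm. Mean ± SD.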

[16] = Acute toxicity in BALB/c mouse assessed as effect on blood LDLC level at 400 mg/kg, po measured on day 14; format: organism-based; settings: in vivo; outline: as §1
[17] = Acute toxicity in BALB/c mouse assessed as effect on blood CHO1 level at 800 mg/kg, po measured on day 14; format: organism-based; settings: in vivo; outline: as §1
[18] = system: Raji; assay: Induction of apoptosis in human Raji cells assessed as necrotic cells at 0.031 uM measured after 48 hrs by Annexin V-FITC staining based flow cytometry (reference value: 0.21 %); format: functional
[19] = Acute toxicity in BALB/c mouse assessed as effect on blood ALP level at 800 mg/kg, po measured on day 14; format: organism-based; settings: in vivo; outline: as §1
[20] = Acute toxicity in BALB/c mouse assessed as effect on blood GLU level at 400 mg/kg, po measured on day 14; format: organism-based; settings: in vivo; outline: as §1
[21] = system: Raji; assay: Antiproliferative activity against human Raji cells assessed as reduction in cell viability measured after 48 hrs by MTT assay; format: functional, cell-based; settings: Homo sapiens, Raji, 48 h
[22] = Toxicity in NOD-SCID nude mouse xenografted with human Raji cells assessed as dermatitis at 30 mg/kg/day, po administered 6 days a week for 3 weeks; format: organism-based; settings: in vivo
Outline: (§2)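 Mice, 6-7 weeks old, injected s.c. with 1×10^7 Raji cells in serum-free medium plus basement membrane matrix. At 100–200 mm3 tumours, randomised (n=6). Oral dosing 6 days/week for 3 weeks: 30 mg/kg/d free compound suspended in 5% NMP/95% PEG400, or 40 or 80 mg/kg/d nanocrystal. Body weight and tumour volume measured every 3 days.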

[23] = system: A549; assay: Antiproliferative activity against human A549 cells assessed as reduction in cell viability measured after 48 hrs by MTT assay; format: functional, cell-based; settings: Homo sapiens, A549, 48 h
[24] = Acute toxicity in BALB/c mouse assessed as effect on blood CREA level at 800 mg/kg, po measured on day 14; format: organism-based; settings: in vivo; outline: as §1
[25] = Toxicity in NOD-SCID nude mouse xenografted with human Raji cells assessed as effect on body weight at 30 mg/kg/day, po administered 6 days a week for 3 weeks and measured every 3 days; format: organism-based; settings: in vivo; outline: as §2
[26] = Acute toxicity in BALB/c mouse assessed as effect on blood BUN level at 800 mg/kg, po measured on day 14; format: organism-based; settings: in vivo; outline: as §1
[27] = Toxicity in NOD-SCID nude mouse xenografted with human Raji cells assessed as death at 30 mg/kg/day, po administered 6 days a week for 3 weeks; format: organism-based; settings: in vivo; outline: as §2

SMILES: O=C1c2ccccc2C(=O)c2c1nnn2-c1cc(F)c(-c2ccccc2F)c(F)c1
- Activity [1]: Non-Toxic
- half-life ([2]; Sprague-Dawley): 8.83 h
- t1/2 [2]: 12.47 h
- Activity [3]: 93.14%
- degraded at 24 h, 0.01 mg/ml [4]: 15%
- inhibition in vivo at 80 mg/kg/day [5]: 68%
- Activity [6]: Non-Toxic
- Activity [7]: Non-Toxic
- F [8]: 9.66% and 25.16%
- Activity [9]: 86.31%
- Activity [10]: Non-Toxic
- solubility [11]: 33.8 µg/mL (≈ 83.4 µM)
- Activity [12]: Non-Toxic
- Activity [13]: Dose-dependent effect
- Activity [14]: Non-Toxic
- inhibition [15]: inactive
- Activity [16]: Non-Toxic
- Activity [17]: Non-Toxic
- Activity [18]: 0.37%
- Activity [19]: Non-Toxic
- Activity [20]: Non-Toxic
- pIC50 [21]: 6.80
- Activity [22]: Non-Toxic
- pIC50 [23]: 5.78
- Activity [24]: Non-Toxic
- Activity [25]: Non-Toxic
- Activity [26]: Non-Toxic
- Activity [27]: Non-Toxic
